The nature of assay [1]: Inhibition of chymotrypsin (unknown origin) using sucAAPFamc substrate preincubated for 10 mins followed by addition of substrate and measured every 30 sec for 60 mins by fluorescence based assay. More on the design: species or system Homo sapiens. A digest of the protocol:
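Chymotrypsin, 1.5 nM final (added as 15 nM stock), preincubated with inhibitor for 10 min at 30 °C in 100 mM Tris pH 7.8, 10 mM CaCl2. Started with sucAAPFamc (added as 15 μM stock). AMC release read every 30 s for 60 min (ex 350, em 450 nm), in triplicate. IC50 from fitted data.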

A further assay addresses T1, Papain (Carica papaya, UniProt P00784).
T1 sequence (P00784 whole entry): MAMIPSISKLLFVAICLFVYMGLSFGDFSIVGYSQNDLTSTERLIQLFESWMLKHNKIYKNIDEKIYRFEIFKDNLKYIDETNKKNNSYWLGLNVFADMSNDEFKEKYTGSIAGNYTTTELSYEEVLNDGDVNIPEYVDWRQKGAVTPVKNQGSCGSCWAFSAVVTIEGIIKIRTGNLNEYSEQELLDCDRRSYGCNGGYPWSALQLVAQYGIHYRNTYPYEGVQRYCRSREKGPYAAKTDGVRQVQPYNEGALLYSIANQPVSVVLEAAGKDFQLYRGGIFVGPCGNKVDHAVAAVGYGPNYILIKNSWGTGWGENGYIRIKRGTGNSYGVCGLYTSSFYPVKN
Briefly: Inhibition of papaya papain using cbzFRamc substrate preincubated for 10 mins followed by addition of substrate and measured every 30 sec for 60 mins by fluorescence based assay. A digest of the protocol:
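Papain, 1.5 nM final (added as 15 nM stock), preincubated with inhibitor for 10 min at 30 °C in 50 mM phosphate pH 6.8, 10 mM EDTA, 2 mM DTT. Started with 50 μM cbzFRamc. AMC release read every 30 s for 60 min (ex 350, em 450 nm), in triplicate. IC50 from fitted data.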

The target of the next assay is T2, Papain (Carica papaya) (UniProt P00784).
T2 sequence (whole entry): T1 sequence (P00784 whole entry)
The assay can be described thus: Binding affinity to papaya papain assessed as change in melting temperature at 200 uM incubated for 15 mins by scanning fluorimetry. In outline:
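Melting followed by tryptophan fluorescence at 330 and 350 nm during 1 °C/min heating (differential scanning fluorimetry), run in duplicate. Shift taken as difference from the enzyme's melting point.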

The species named for the next assay is Homo sapiens. The assay can be described thus: Binding affinity to chymotrypsin (unknown origin) assessed as change in melting temperature at 200 uM incubated for 15 mins by scanning fluorimetry. In outline: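 20 μM chymotrypsin held on ice for 15 min with 200 μM inhibitor in 100 mM Tris pH 7.8, 10 mM CaCl2. Melting followed by tryptophan fluorescence at 330 and 350 nm during 1 °C/min heating (differential scanning fluorimetry), run in duplicate. Shift taken as difference from the enzyme's melting point.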

The record followed here is ChEMBL document CHEMBL4699532, “Decoding the Papain Inhibitor from Streptomyces mobaraensis as Being Hydroxylated Chymostatin Derivatives: Purification, Structure Analysis, and Putative Biosynthetic Pathway” (J Nat Prod, 2020).

Turning to `CC(C)[C@H](NC(=O)[C@@H](NC(=O)N[C@@H](Cc1ccc(O)cc1)C(=O)O)[C@H]1CCNC(=N)N1)C(=O)N[C@H](C=O)Cc1ccc(O)cc1`, the results for the IC50 (in assay [1]; at Papain) were 4.8 nM and 6.3 nM, respectively. Further, the results for the ΔTm at Papain (Carica papaya) and in the assay filed under Homo sapiens were 0.9 °C and 15.1 °C, respectively.
The like results for `CC(C)[C@H](NC(=O)[C@@H](NC(=O)N[C@@H](Cc1ccc(O)cc1)C(=O)O)[C@H]1CCNC(=N)N1)C(=O)N[C@H](C=O)Cc1ccccc1` were, in that order, 7 nM, 17.8 nM, 0.9 °C and 13.5 °C.
The matching figures for `CC(C)[C@H](NC(=O)[C@H](CCCNC(=N)N)NC(=O)N[C@@H](Cc1ccccc1)C(=O)O)C(=O)N[C@H](C=O)CCCNC(=N)N` [ANTIPAIN]: over 30000 nM, 3.4 nM, 0.9 °C and 1.7 °C.
With `CC(=O)N[C@@H](CC(C)C)C(=O)N[C@@H](CC(C)C)C(=O)N[C@H](C=O)CCCNC(=N)N` [LEUPEPTIN], the IC50 in assay [1] is over 30000 nM; at Papain it was 2.2 nM. The values for the ΔTm at Papain (Carica papaya) and in the assay listed under Homo sapiens were 1 °C and 0.2 °C, respectively.

As usually defined, the IC50 is the midpoint of a concentration-inhibition curve. The term ΔTm denotes the change in melting temperature against a reference sample.
